B1: Osa-1-4 twister ribozyme (parent)
chain: CCGCCUAACACUGCCAAUGCCGGUCCCAAGCCCGGAUAAAAGUGGAGGGGGCGG

Variants of B1 are the subject of the series. The experiment in a line: self-cleavage, relative activity (ratio to wild type); higher = more cleavage; co-transcriptional. In short, it runs like this: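 For each read, cleavage status was taken from whether upstream sequence was present. The reads came from an Oryza sativa twister ribozyme of 54 nucleotides, whose DNA template was synthesised with 97 % wild-type base and 1 % of each other base at the 48 positions downstream of the cleavage site. The template was transcribed in vitro at 37 °C for 2 h with co-transcriptional self-cleavage, and the RNA was reverse-transcribed using a template-switching oligonucleotide, PCR-amplified and deep-sequenced. Relative activity is the fraction cleaved normalised to wild type.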
Regarding CCGCCUAACACUGCCAAUGCCGGUCCGAAGCCCGGAUAAAAGUGGAGGGGACGG [C27G G51A], the self-cleavage was 0.05.

With CCGCCUAACACUGCCAAUGCCGGUCCGAAGCCCGGAUAAAAGUGGAGGGGUCGG [C27G G51U], the self-cleavage is 0.04.

Regarding CCGCCUAACACUGCCAAUGCCGGUCCGAAGCCCGGAUAAAAGUGGAGGGGCCGG [C27G G51C], the self-cleavage came out at 0.02.

Take CCGCCUAACACUGCCAAUGCCGGUCCGAAGCCCGGAUAAAAGUGGAGGGGGCGC [C27G G54C]: the self-cleavage stood at 0.04.

In the case of CCGCCUAACACUGCCAAUGCCGGUCCGAAGCCCGGAUAAAAGUGGAGGGGGCGA [C27G G54A], the self-cleavage is 0.06.

For CCGCCUAACACUGCCAAUGCCGGUCCGAAGCCCGGAUAAAAGUGGAGGGGGCGU [C27G G54U], the self-cleavage worked out at 0.12.

CCGCCUAACACUGCCAAUGCCGGUCCGAACCCCGGAUAAAAGUGGAGGGGGCGG [C27G G30C]: the self-cleavage stood at 0.02.

CCGCCUAACACUGCCAAUGCCGGUCCGAAUCCCGGAUAAAAGUGGAGGGGGCGG [C27G G30U]: the self-cleavage stood at 0.02.

Take CCGCCUAACACUGCCAAUGCCGGUCCGAAGCCCGGAUAAAAGUGGACGGGGCGG [C27G G47C]: the self-cleavage is 0.86.

For CCGCCUAACACUGCCAAUGCCGGUCCGAAGCCCGGAUAAAAGUGGAUGGGGCGG [C27G G47U], the self-cleavage was 0.21.

Regarding CCGCCUAACACUGCCAAUGCCGGUCCGAAGCCCGGAUAAAAGUGGAAGGGGCGG [C27G G47A], the self-cleavage came out at 0.15.

Take CCGCCUAACACUGCCAAUGCCGGUCCGAAGCCCAGAUAAAAGUGGAGGGGGCGG [C27G G34A]: the self-cleavage stood at 0.07.

With CCGCCUAACACUGCCAAUGCCGGUCCGAAGCCCCGAUAAAAGUGGAGGGGGCGG [C27G G34C], the self-cleavage came to 0.05.

For CCGCCUAACACUGCCAAUGCCGGUCCGAAGCCCUGAUAAAAGUGGAGGGGGCGG [C27G G34U], the self-cleavage is 0.08.

In the case of CCGCCUAACACUGCCAAUGCCGGUCCGAAGCCCGGAUAAAAGUGGAGGGAGCGG [C27G G50A], the self-cleavage stood at 0.09.

As to CCGCCUAACACUGCCAAUGCCGGUCCGAAGCCCGGAUAAAAGUGGAGGGUGCGG [C27G G50U], the self-cleavage is 0.07.

Take CCGCCUAACACUGCCAAUGCCGGUCCGAAGCCCGGAUAAAAGUGGAGGGCGCGG [C27G G50C]: the self-cleavage came out at 0.05.

CCGCCUAACACUGCCAAUGCCGGUCCGAAGCCCGGAUAAAAGUUGAGGGGGCGG [C27G G44U]: the self-cleavage came out at 0.05.

Regarding CCGCCUAACACUGCCAAUGCCGGUCCGAAGCCCGGAUAAAAGUCGAGGGGGCGG [C27G G44C], the self-cleavage was 0.08.

Regarding CCGCCUAACACUGCCAAUGCCGGUCCGAAGCCCGGAUAAAAGUAGAGGGGGCGG [C27G G44A], the self-cleavage turned out to be 0.06.

In the case of CCGCCUAACACUGCCAAUGCCGGUCCGAAGCCCGGAUAAAAGUGGAGGUGGCGG [C27G G49U], the self-cleavage is 0.04.

Turning to CCGCCUAACACUGCCAAUGCCGGUCCGAAGCCCGGAUAAAAGUGGAGGCGGCGG [C27G G49C], the self-cleavage worked out at 0.03.

For CCGCCUAACACUGCCAAUGCCGGUCCGAAGCCCGGAUAAAAGUGGAGGAGGCGG [C27G G49A], the self-cleavage is 0.04.

As for CCGCCUAACACUGCCAAUGCCGGGCCGAAGCCCGGAUAAAAGUGGAGGGGGCGG [C27G U24G], the self-cleavage is 0.02.

With CCGCCUAACACUGCCAAUGCCGGACCGAAGCCCGGAUAAAAGUGGAGGGGGCGG [C27G U24A], the self-cleavage came to 0.03.

CCGCCUAACACUGCCAAUGCCGGCCCGAAGCCCGGAUAAAAGUGGAGGGGGCGG [C27G U24C]: the self-cleavage worked out at 0.04.

In the case of CCGCCUAACACUGCCAAUGCCGGUCCGAAGCCCGGAUAAAAGUGGAGUGGGCGG [C27G G48U], the self-cleavage worked out at 0.02.

On to CCGCCUAACACUGCCAAUGCCGGUCCGAAGCCCGGAUAAAAGUGGAGAGGGCGG [C27G G48A], for which the self-cleavage is 0.04.

Regarding CCGCCUAACACUGCCAAUGCCGGUCCGAAGCCCGGAUAAAAGUGGAGCGGGCGG [C27G G48C], the self-cleavage is 0.03.

Regarding CCGCCUAACACUGCCAACGCCGGUCCGAAGCCCGGAUAAAAGUGGAGGGGGCGG [C27G U18C], the self-cleavage turned out to be 0.09.

With CCGCCUAACACUGCCAAGGCCGGUCCGAAGCCCGGAUAAAAGUGGAGGGGGCGG [C27G U18G], the self-cleavage was 0.17.

Turning to CCGCCUAACACUGCCAAAGCCGGUCCGAAGCCCGGAUAAAAGUGGAGGGGGCGG [C27G U18A], the self-cleavage came to 0.09.

As to CCGCCUAACACUGCCAAUGCCGGUCCGAAGCCCGGAUAAAAGUGGAGGGGGCUG [C27G G53U], the self-cleavage amounted to 0.03.

For CCGCCUAACACUGCCAAUGCCGGUCCGAAGCCCGGAUAAAAGUGGAGGGGGCCG [C27G G53C], the self-cleavage is 0.02.

Regarding CCGCCUAACACUGCCAAUGCCGGUCCGAAGCCCGGAUAAAAGUGGAGGGGGCAG [C27G G53A], the self-cleavage came out at 0.06.

For the variant CCGCCUAACACUGCCAAUGCCGGUCCGAAGCCCGGAUAAAAUUGGAGGGGGCGG [C27G G42U], the self-cleavage turned out to be 0.02.

In the case of CCGCCUAACACUGCCAAUGCCGGUCCGAAGCCCGGAUAAAAAUGGAGGGGGCGG [C27G G42A], the self-cleavage was determined as 0.06.

For the variant CCGCCUAACACUGCCAAUGCCGGUCCGAAGCCCGGAUAAAACUGGAGGGGGCGG [C27G G42C], the self-cleavage came out at 0.07.

On to CCGCCUAACACGGCCAAUGCCGGUCCGAAGCCCGGAUAAAAGUGGAGGGGGCGG [C27G U12G], for which the self-cleavage was determined as 0.06.

For CCGCCUAACACAGCCAAUGCCGGUCCGAAGCCCGGAUAAAAGUGGAGGGGGCGG [C27G U12A], the self-cleavage is 0.05.

In the case of CCGCCUAACACCGCCAAUGCCGGUCCGAAGCCCGGAUAAAAGUGGAGGGGGCGG [C27G U12C], the self-cleavage amounted to 0.05.

CCGCCUAACACUGCCAAUGCCGGUCCGAAGCCCGUAUAAAAGUGGAGGGGGCGG [C27G G35U]: the self-cleavage was determined as 0.1.

In the case of CCGCCUAACACUGCCAAUGCCGGUCCGAAGCCCGCAUAAAAGUGGAGGGGGCGG [C27G G35C], the self-cleavage came out at 0.04.

In the case of CCGCCUAACACUGCCAAUGCCGGUCCGAAGCCCGAAUAAAAGUGGAGGGGGCGG [C27G G35A], the self-cleavage is 0.12.

Consider CCGCCUAACACUGCCAAUGCCGGUCCGAAGCCCGGACAAAAGUGGAGGGGGCGG [C27G U37C], for which the self-cleavage amounted to 0.1.

As to CCGCCUAACACUGCCAAUGCCGGUCCGAAGCCCGGAAAAAAGUGGAGGGGGCGG [C27G U37A], the self-cleavage turned out to be 0.08.

Regarding CCGCCUAACACUGCCAAUGCCGGUCCGAAGCCCGGAUAAAAGUGUAGGGGGCGG [C27G G45U], the self-cleavage worked out at 0.02.

On to CCGCCUAACACUGCCAAUGCCGGUCCGAAGCCCGGAUAAAAGUGAAGGGGGCGG [C27G G45A], for which the self-cleavage worked out at 0.02.

For the variant CCGCCUAACACUGCCAAUGCCGGUCCGAAGCCCGGAUAAAAGUGCAGGGGGCGG [C27G G45C], the self-cleavage was 0.03.

The record behind these values is the RNAGym collection of RNA variant scans (doi:10.1002/anie.201605470).
